According to ChEMBL document CHEMBL1127038 (J Med Chem, 1993):

Legend:
Cavia porcellus [1] = species on record: Cavia porcellus; test: Nagative chronotropic activity was expressed as percent changes in atrial rate on guinea pig spontaneously beating isolated right atrium at 10 e-5 M; type: functional, Cardiac atrium
Cavia porcellus [2] = species on record: Cavia porcellus; test: Negative inotropic activity was calculated from log concentration/response curves; type: functional
Outline: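 Guinea pig left atrium driven at 1 Hz; decrease in developed tension measured. Potency is from log concentration/response curves by Litchfield–Wilcoxon probit analysis, n = 6-8.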

Cavia porcellus [3] = species on record: Cavia porcellus; test: Negative chronotropic activity was calculated from log concentration/response curves; type: functional
Cavia porcellus [4] = species on record: Cavia porcellus; test: Nagative inotropic activity was expressed as percent changes in developed tension in isolated guinea pig left atrium at 10 e-5 M; type: functional, Cardiac atrium
Outline: (§1)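 Isolated guinea pig left atrium, electrically driven at 1 Hz. Developed tension measured at 10⁻⁵ M and given as percent change from control, mean ±SEM, n = 5-6.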

Cavia porcellus [5] = species on record: Cavia porcellus; test: Inhibition concentration of vasodilation was calculated from log concentration/response curves; type: functional
Outline: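 K⁺-depolarized guinea pig aortic strips, calcium-induced contraction. Potency is from log concentration/response curves by Litchfield–Wilcoxon probit analysis, n = 6-8.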

Cavia porcellus [6] = species on record: Cavia porcellus; test: Percent inhibition of calcium-induced contraction on K+ -depolarized guinea pig aortic strips at 10 e-4 M; type: functional, Aorta
Outline: (§2)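 Guinea pig aortic strips depolarized with K⁺ and contracted by calcium. Inhibition of the calcium-induced contraction measured at 10⁻⁴ M, mean ±SEM, n = 6-7.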

Cavia porcellus [7] = species on record: Cavia porcellus; test: Nagative inotropic activity was expressed as percent changes in developed tension in isolated guinea pig left atrium at 10E-5 M; type: functional, Cardiac atrium; outline: as §1
Cavia porcellus [8] = species on record: Cavia porcellus; test: Percent inhibition of calcium-induced contraction on K+ -depolarized guinea pig aortic strips at 10E-4 M; type: functional, Aorta; outline: as §2
Cavia porcellus [9] = species on record: Cavia porcellus; test: Nagative chronotropic activity was expressed as percent changes in atrial rate on guinea pig spontaneously beating isolated right atrium at 10E-5 M; type: functional, Cardiac atrium

| Structure (SMILES) | Change (Cavia porcellus [1]) [%] | ED50 (Cavia porcellus [2]) [nM] | ED30 (Cavia porcellus [3]) [nM] | Change (Cavia porcellus [4]) [%] | IC50 (Cavia porcellus [5]; Cavia porcellus) [nM] | Inhibition (Cavia porcellus [6]) [%] | IC50 (Cavia porcellus [5]) [nM] | Change (Cavia porcellus [7]) [%] | Inhibition (Cavia porcellus [8]) [%] | Change (Cavia porcellus [9]) [%] |
| --- | --- | --- | --- | --- | --- | --- | --- | --- | --- | --- |
| COc1ccc(CCN(C)CCCC(C#N)(c2ccc(OC)c(OC)c2)C(C)C)cc1OC (stereo not drawn) | 94 | 610 | 70 | 84 | 380 |  |  |  |  |  |
| COc1ccc(CCN(C)C2CCCC(C(C#N)(c3ccc(OC)c(OC)c3)C(C)C)C2)cc1OC (stereo in doubt; 2a) | 78 | 100 | 75 | 84 |  | 37 |  |  |  |  |
| COc1ccc(CCN(C)C2CCCC(C(C#N)(c3ccc(OC)c(OC)c3)C(C)C)C2)cc1OC (stereo in doubt; 2b) | 93 | 1300 | 230 | 75 |  | 30 |  |  |  |  |
| COc1ccc(CCN(C)C2CCCC(C(C#N)(c3ccc(OC)c(OC)c3)C(C)C)C2)cc1OC (stereo in doubt; 2c) | 89 | 60 | 1300 | 86 |  | 49 | 18000 |  |  |  |
| COc1ccc(CCN(C)C2CCCC(C(C#N)(c3ccc(OC)c(OC)c3)C(C)C)C2)cc1OC (stereo in doubt; 2d) | 75 | 200 | 420 | 74 | 10000 | 58 |  |  |  |  |
| COc1ccc(CCNC2CCCC(C(C#N)(c3ccc(OC)c(OC)c3)C(C)C)C2)cc1OC (stereo in doubt; 7a) |  | 900 | 2400 |  |  |  | 17000 | 82 | 62 | 78 |
| COc1ccc(CCNC2CCCC(C(C#N)(c3ccc(OC)c(OC)c3)C(C)C)C2)cc1OC (stereo in doubt; 7b) |  | 110 | 60 |  |  |  |  | 74 | 35 | 66 |
| COc1ccc(CCNC2CCCC(C(C#N)(c3ccc(OC)c(OC)c3)C(C)C)C2)cc1OC (stereo in doubt; 7c) |  | 660 | 1400 |  |  |  |  | 70 | 40 | 64 |
| COc1ccc(CCNC2CCCC(C(C#N)(c3ccc(OC)c(OC)c3)C(C)C)C2)cc1OC (stereo in doubt; 7d) |  | 1100 | 370 |  |  |  |  | 83 | 56 | 84 |
